This note sets out measurements from article PMC3983351 (Journal of Medicinal Chemistry, 2014).

The data set in a line: silicate ester hydrolysis rate study by 1H NMR. In kind it is physicochemical. The following applies: for ∼krel of hydrolysis at C2′: C2′ silicate; for ∼krel of hydrolysis at C2′ / ∼krel of hydrolysis at C7: kobs relative to that of 1d; for ∼krel of hydrolysis at C7: C7 silicate; for difference in krel, triethyl vs trioctyl silicate: 1a vs 1b (PTX) or 4a vs 4b. In a few lines: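 About 10 mg silicate ester in 900 μL acetone-d6, then 100 μL of 9:1 v/v D2O/TFA added and mixed. Held at 22 °C ± 1.0 °C. 1H NMR at 500 MHz (16 or 32 transients) at 8–30 time points over more than 3 half-lives. The 2′/7-methine signals of silicate and free taxane were integrated against H5. kobs came from the ln[species] vs time slope (three replicates). krel is kobs divided by that of the reference silicate.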

As for `CC(=O)O[C@H]1C(=O)[C@@]2(C)[C@H]([C@H](OC(=O)c3ccccc3)[C@]3(O)C[C@H](OC(=O)[C@H](O[Si](OC(C)C)(OC(C)C)OC(C)C)[C@@H](NC(=O)c4ccccc4)c4ccccc4)C(C)=C1C3(C)C)[C@]1(OC(C)=O)CO[C@@H]1C[C@@H]2O` [1c, 2′-O-[(Triisopropoxy)silyl]paclitaxel], the “∼krel of hydrolysis at C2′” value came out at 570.
Take “2′-(Di-tert-butoxyethoxysilyl)docetaxel [4e]”: the “∼krel of hydrolysis at C2′” value came to 5.0.
Same read-out and setting: to 2′-O-(Triisopropoxysilyl)docetaxel [4c] belongs 260; to “2′-(Trimenthyloxysilyloxy)docetaxel [4d]”, 0.88.
With `CC(=O)O[C@H]1C(=O)[C@@]2(C)[C@H]([C@H](OC(=O)c3ccccc3)[C@]3(O)C[C@H](OC(=O)[C@H](O[Si](OC4CC(C)CCC4C(C)C)(OC4CC(C)CCC4C(C)C)OC4CC(C)CCC4C(C)C)[C@@H](NC(=O)c4ccccc4)c4ccccc4)C(C)=C1C3(C)C)[C@]1(OC(C)=O)CO[C@@H]1C[C@@H]2O` (some centres unmarked) [1d, 2′-[(Trimenthyloxy)silyl]paclitaxel], the “∼krel of hydrolysis at C2′” value is given as 1.0.
`CCCCCCCCO[Si](OCCCCCCCC)(OCCCCCCCC)O[C@H]1C[C@H]2OC[C@@]2(OC(C)=O)[C@H]2[C@H](OC(=O)c3ccccc3)[C@]3(O)C[C@H](OC(=O)[C@H](O[Si](OCCCCCCCC)(OCCCCCCCC)OCCCCCCCC)[C@@H](NC(=O)c4ccccc4)c4ccccc4)C(C)=C([C@@H](OC(C)=O)C(=O)[C@]12C)C3(C)C` [2b, 2′,7-Di-O-(Tri-n-octyloxysilyl)paclitaxel]: the “∼krel of hydrolysis at C2′” value is 3800 and the “∼krel of hydrolysis at C7” value came out at 340.
Turning to `CCCCCCCCO[Si](OCCCCCCCC)(OCCCCCCCC)O[C@H]1C[C@H]2OC[C@@]2(OC(C)=O)[C@H]2[C@H](OC(=O)c3ccccc3)[C@]3(O)C[C@H](OC(=O)[C@H](O)[C@@H](NC(=O)c4ccccc4)c4ccccc4)C(C)=C([C@@H](OC(C)=O)C(=O)[C@]12C)C3(C)C` [3b, 7-O-(Tri-n-octyloxysilyl)paclitaxel], the “∼krel of hydrolysis at C7” value was 450.
On to `CCO[Si](OCC)(OCC)O[C@@H](C(=O)O[C@H]1C[C@@]2(O)[C@@H](OC(=O)c3ccccc3)[C@@H]3[C@]4(OC(C)=O)CO[C@@H]4C[C@H](O)[C@@]3(C)C(=O)[C@H](OC(C)=O)C(=C1C)C2(C)C)[C@@H](NC(=O)c1ccccc1)c1ccccc1` [1a, 2′-O-[(Triethoxy)silyl]paclitaxel], for which the “difference in krel, triethyl vs trioctyl silicate” value is reported as ~3 and the “∼krel of hydrolysis at C2′” value is 18000.
For `CCO[Si](OCC)(OCC)O[C@H]1C[C@H]2OC[C@@]2(OC(C)=O)[C@H]2[C@H](OC(=O)c3ccccc3)[C@]3(O)C[C@H](OC(=O)[C@H](O)[C@@H](NC(=O)c4ccccc4)c4ccccc4)C(C)=C([C@@H](OC(C)=O)C(=O)[C@]12C)C3(C)C` [3a, 7-O-(Triethoxysilyl)paclitaxel], the “∼krel of hydrolysis at C7” value was determined as 2200.
With `CC(=O)O[C@H]1C(=O)[C@@]2(C)[C@H]([C@H](OC(=O)c3ccccc3)[C@]3(O)C[C@H](OC(=O)[C@H](O[Si](OC(C)=O)(OC(C)(C)C)OC(C)(C)C)[C@@H](NC(=O)c4ccccc4)c4ccccc4)C(C)=C1C3(C)C)[C@]1(OC(C)=O)CO[C@@H]1C[C@@H]2O` [1g, 2′-O-(Di-tert-butoxyacetoxysilyl)paclitaxel], the “∼krel of hydrolysis at C2′” value is recorded as 1900.
Same read-out and setting: to “2′-O-(Tri-n-octyloxysilyl)docetaxel [4b]” belongs 2600.
Take 2′-O-(Triethoxysilyl)docetaxel [4a]: the “difference in krel, triethyl vs trioctyl silicate” value was ~3 and the “∼krel of hydrolysis at C2′” value is 6500.
Consider `CC(=O)O[C@H]1C(=O)[C@]2(C)[C@@H](O[Si](OC(C)C)(OC(C)C)OC(C)C)C[C@H]3OC[C@@]3(OC(C)=O)[C@H]2[C@H](OC(=O)c2ccccc2)[C@]2(O)C[C@H](OC(=O)[C@H](O[Si](OC(C)C)(OC(C)C)OC(C)C)[C@@H](NC(=O)c3ccccc3)c3ccccc3)C(C)=C1C2(C)C` [2c, 2′,7-Di-O-(triisopropoxysilyl)paclitaxel], for which the “∼krel of hydrolysis at C2′” value is listed as 520 and the “∼krel of hydrolysis at C7” value came to 46.
On to `CCO[Si](O[C@@H](C(=O)O[C@H]1C[C@@]2(O)[C@@H](OC(=O)c3ccccc3)[C@@H]3[C@]4(OC(C)=O)CO[C@@H]4C[C@H](O)[C@@]3(C)C(=O)[C@H](OC(C)=O)C(=C1C)C2(C)C)[C@@H](NC(=O)c1ccccc1)c1ccccc1)(OC(C)(C)C)OC(C)(C)C` [1f, 2′-O-[(Di-tert-butoxy)(ethoxy)silyl]paclitaxel], for which the “∼krel of hydrolysis at C2′” value came to 5.6.
`CCO[Si](OCC)(OCC)O[C@H]1C[C@H]2OC[C@@]2(OC(C)=O)[C@H]2[C@H](OC(=O)c3ccccc3)[C@]3(O)C[C@H](OC(=O)[C@H](O[Si](OCC)(OCC)OCC)[C@@H](NC(=O)c4ccccc4)c4ccccc4)C(C)=C([C@@H](OC(C)=O)C(=O)[C@]12C)C3(C)C` [2a, 2′,7-Di-O-(triethoxysilyl)paclitaxel]: the “∼krel of hydrolysis at C2′” value came to 15000 and the “∼krel of hydrolysis at C7” value is 2100.
